Test results reported in ChEMBL document CHEMBL5376013, “Design, synthesis and biological evaluation of novel morpholinopyrimidine-5-carbonitrile derivatives as dual PI3K/mTOR inhibitors” (RSC Med Chem, 2024).

Key:
[1] = tested on: CCRF-CEM; experiment: Antitumor activity against human CCRF-CEM cells assessed as growth inhibition at 10 uM relative to control; format: functional; conditions: read-out: GI
In short: (§1)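 After drug addition, plates were incubated 48 h at 37 °C under 5% CO2. Adherent cells were fixed with cold TCA (10% final, 60 min, 4 °C) and suspension cells with 16% final TCA. Staining used 0.4% SRB in 1% acetic acid, solubilized in 10 mM trizma, read at A515. Percent growth was calculated from time-zero, control and treated absorbances.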

[2] = tested on: RPMI-8226; experiment: Antitumor activity against human RPMI-8226 cells assessed as growth inhibition at 10 uM relative to control; format: functional; conditions: read-out: GI; in short: as §1
[3] = tested on: NCI-H460; experiment: Antitumor activity against human NCI-H460 cells assessed as growth inhibition at 10 uM relative to control; format: functional; conditions: read-out: GI; in short: as §1
[4] = tested on: HT-29; experiment: Antitumor activity against human HT-29 cells assessed as growth inhibition at 10 uM relative to control; format: functional; conditions: read-out: GI; in short: as §1
[5] = tested on: KM12; experiment: Antitumor activity against human KM12 cells assessed as growth inhibition at 10 uM relative to control; format: functional; conditions: read-out: GI; in short: as §1
[6] = tested on: SW-620; experiment: Antitumor activity against human SW-620 cells assessed as growth inhibition at 10 uM relative to control; format: functional; conditions: read-out: GI
In short: (§2)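 Drug exposure 48 h at 37 °C, 5% CO2. Adherent cells fixed with cold TCA (10% final), suspension cells with TCA (16% final). Stained with 0.4% SRB in 1% acetic acid, dissolved in 10 mM Tris, A515. Growth relative to time-zero and untreated control.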

[7] = tested on: Malme-3M; experiment: Antitumor activity against human Malme-3M cells assessed as growth inhibition at 10 uM relative to control; format: functional; conditions: read-out: GI; in short: as §1
[8] = tested on: SK-MEL-28; experiment: Antitumor activity against human SK-MEL-28 cells assessed as growth inhibition at 10 uM relative to control; format: functional; conditions: read-out: GI; in short: as §2
[9] = tested on: UACC-62; experiment: Antitumor activity against human UACC-62 cells assessed as growth inhibition at 10 uM relative to control; format: functional; conditions: read-out: GI; in short: as §2
[10] = tested on: NCI/ADR-RES; experiment: Antitumor activity against human NCI-ADR-RES cells assessed as growth inhibition at 10 uM relative to control; format: functional; conditions: read-out: GI; in short: as §1
[11] = tested on: ACHN; experiment: Antitumor activity against human ACHN cells assessed as growth inhibition at 10 uM relative to control; format: functional; conditions: read-out: GI; in short: as §1
[12] = tested on: SN12C; experiment: Antitumor activity against human SN12C cells assessed as growth inhibition at 10 uM relative to control; format: functional; conditions: read-out: GI; in short: as §2
[13] = tested on: T47D; experiment: Antitumor activity against human T47D cells assessed as growth inhibition at 10 uM relative to control; format: functional; conditions: read-out: GI; in short: as §2
[14] = tested on: MDA-MB-468; experiment: Antitumor activity against human MDA-MB-468 cells assessed as growth inhibition at 10 uM relative to control; format: functional; conditions: read-out: GI; in short: as §1
[15] = tested on: SR; experiment: cells; conditions: Homo sapiens
[16] = Cytotoxicity against human PCS-800-011 cells assessed as inhibition of cell growth by MTT assay; format: toxicity, cell-based
[17] = target: Phosphatidylinositol 4,5-bisphosphate 3-kinase catalytic subunit alpha isoform (Homo sapiens, UniProt P42336); experiment: Inhibition of PI3Kalpha (unknown origin)
Chain of Phosphatidylinositol 4,5-bisphosphate 3-kinase catalytic subunit alpha isoform (P42336 whole entry, canonical isoform): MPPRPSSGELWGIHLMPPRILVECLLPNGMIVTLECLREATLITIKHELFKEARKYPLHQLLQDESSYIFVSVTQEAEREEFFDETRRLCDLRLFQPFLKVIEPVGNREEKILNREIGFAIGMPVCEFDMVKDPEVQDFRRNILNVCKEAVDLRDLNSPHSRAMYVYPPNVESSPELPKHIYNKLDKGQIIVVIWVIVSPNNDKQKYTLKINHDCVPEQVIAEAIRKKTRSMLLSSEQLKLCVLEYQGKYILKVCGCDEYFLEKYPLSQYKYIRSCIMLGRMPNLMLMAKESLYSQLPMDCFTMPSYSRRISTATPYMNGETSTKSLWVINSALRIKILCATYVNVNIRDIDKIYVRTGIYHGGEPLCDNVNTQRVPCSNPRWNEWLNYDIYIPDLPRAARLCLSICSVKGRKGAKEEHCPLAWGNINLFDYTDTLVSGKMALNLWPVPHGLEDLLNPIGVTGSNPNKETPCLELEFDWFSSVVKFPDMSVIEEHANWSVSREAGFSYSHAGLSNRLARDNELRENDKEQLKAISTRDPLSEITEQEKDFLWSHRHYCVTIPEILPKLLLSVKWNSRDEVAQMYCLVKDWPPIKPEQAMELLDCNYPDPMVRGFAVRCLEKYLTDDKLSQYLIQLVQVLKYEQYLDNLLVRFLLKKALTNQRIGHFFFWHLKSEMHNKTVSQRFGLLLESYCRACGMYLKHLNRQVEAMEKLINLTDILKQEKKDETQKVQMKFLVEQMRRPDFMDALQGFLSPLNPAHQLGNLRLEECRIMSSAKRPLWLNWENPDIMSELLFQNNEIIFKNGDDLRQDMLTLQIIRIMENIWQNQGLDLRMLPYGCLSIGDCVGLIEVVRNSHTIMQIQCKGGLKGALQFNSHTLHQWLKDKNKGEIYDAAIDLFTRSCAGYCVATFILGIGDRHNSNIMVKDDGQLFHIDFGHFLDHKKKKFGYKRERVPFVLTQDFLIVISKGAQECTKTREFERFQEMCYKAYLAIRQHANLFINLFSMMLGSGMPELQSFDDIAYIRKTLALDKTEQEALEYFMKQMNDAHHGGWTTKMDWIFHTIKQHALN
In short: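 Inhibitor preincubated 10 min before PIP2 substrate in kinase reaction buffer (25 µl final), 1 h reaction. Product detected by competition with biotinylated PIP3 for GRP1, with SA-HRP and TMB colour.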

[18] = target: T1, Serine/threonine-protein kinase mTOR (Homo sapiens, UniProt P42345); experiment: Inhibition of mTOR (unknown origin) incubated for 1 hr by ELISA analysis
In short: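 Glutathione-coated plate loaded with mTOR substrate (1 h, room temperature). mTOR with compound in 2X kinase assay buffer, 30 min at 30 °C, then stop solution. Phospho-p70S6K-T389 detected by primary antibody, then HRP conjugate (1 h each), TMB, A450 with 540 or 595 nm reference.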

[19] = tested on: SR; experiment: Induction of cell cycle arrest in human SR cells assessed as accumulation of cells at pre-G phase incubated for 24 hrs by PI staining based flow cytometry analysis (reference value: 1.39%); format: functional
[20] = tested on: SR; experiment: Induction of cell cycle arrest in human SR cells assessed as accumulation of cells at G1 phase incubated for 24 hrs by PI staining based flow cytometry analysis (reference value: 53.01%); format: functional
[21] = tested on: SR; experiment: Induction of cell cycle arrest in human SR cells assessed as accumulation of cells at G2/M phase incubated for 24 hrs by PI staining based flow cytometry analysis (reference value: 8.57%); format: functional
[22] = tested on: SR; experiment: Induction of cell cycle arrest in human SR cells assessed as accumulation of cells at S phase incubated for 24 hrs by PI staining based flow cytometry analysis (reference value: 38.42%); format: functional
[23] = tested on: SR; experiment: Induction of cell cycle arrest in human SR cells assessed as cell aggregates incubated for 24 hrs by PI staining based flow cytometry analysis (reference value: 1.47%); format: functional
[24] = tested on: SR; experiment: Induction of cell cycle arrest in human SR cells assessed as cell debris incubated for 24 hrs by PI staining based flow cytometry analysis (reference value: 1.93%); format: functional
[25] = tested on: SR; experiment: Induction of apoptosis in human SR cells assessed as early apoptotic cells incubated for 24 hrs by AnnexinV-FITC/propidium iodide staining based flow cytometry (Rvb =0.29%); format: functional
[26] = tested on: SR; experiment: Induction of apoptosis in human SR cells assessed as late apoptotic cells incubated for 24 hrs by AnnexinV-FITC/propidium iodide staining based flow cytometry (Rvb =0.18%); format: functional
[27] = tested on: SR; experiment: Induction of apoptosis in human SR cells assessed as necrotic cells incubated for 24 hrs by AnnexinV-FITC/propidium iodide staining based flow cytometry (Rvb =0.92%); format: functional
[28] = target: T1, Serine/threonine-protein kinase mTOR; experiment: Inhibition of mTOR in human SR cells by Western blot analysis; format: cell-based

Compound	inhibition of growth at 10 µM [1] [%]	inhibition of growth at 10 µM [2] [%]	inhibition of growth at 10 µM [3] [%]	inhibition of growth at 10 µM [4] [%]	inhibition of growth at 10 µM [5] [%]	inhibition of growth at 10 µM [6] [%]	inhibition of growth at 10 µM [7] [%]	inhibition of growth at 10 µM [8] [%]	inhibition of growth at 10 µM [9] [%]	inhibition of growth at 10 µM [10] [%]	inhibition of growth at 10 µM [11] [%]	inhibition of growth at 10 µM [12] [%]	inhibition of growth at 10 µM [13] [%]	inhibition of growth at 10 µM [14] [%]	IC50 [15] [nM]	also measured
N#Cc1c(-c2ccc(Cl)cc2)nc(N/N=C/c2ccc[nH]2)nc1N1CCOCC1	79.2	93.6	63.3	33.8	63.5	10.8	< 11.1	< 1	12	15.5	17.5	59.9	35.1	21.8	770	
COc1cc(/C=N/Nc2nc(-c3ccc(Cl)cc3)c(C#N)c(N3CCOCC3)n2)cc(OC)c1OC	58.1	74.6	46.2	69.3	31.2	10.3	< 1	14.2	31.7	59	36.7	35.4	51.8	32.1	350	
N#Cc1c(-c2ccc(Cl)cc2)nc(N/N=C/c2cccc(O)c2)nc1N1CCOCC1	63.8	62.6	22.1	30.2	24	35.2	< 1	22.9	< 1	35.1	39.1	21.7	35.4	12.6	90	IC50 [16]: 44500 nM; IC50 [17]: 1270 nM; IC50 [18]: 2850 nM; Activity [19]: 31.4%; Activity [20]: 39.28%; Activity [21]: 33.77%; Activity [22]: 26.95%; Activity [23]: 1.61%; Activity [24]: 2.24%; Activity [25]: 2.61%; Activity [26]: 19.19%; Activity [27]: 9.61%
N#Cc1c(-c2ccc(Cl)cc2)nc(N/N=C2/C(=O)Nc3ccccc32)nc1N1CCOCC1	< 1	< 1	17.6	< 1	< 1	10.1	< 1	< 1	< 1	< 1	< 1	< 1	< 1	< 1		
N#Cc1c(-c2ccc(Cl)cc2)nc(N/N=C/c2cccc(Cl)c2)nc1N1CCOCC1	27.5	35	< 1	59.6	< 1	46.7	< 1	< 1	< 1	10.8	25.7	< 1	23.4	14.9	100	IC50 [16]: 17500 nM; IC50 [17]: 170 nM; IC50 [18]: 830 nM; Activity [19]: 44.26%; Activity [20]: 32.95%; Activity [21]: 37.64%; Activity [22]: 29.41%; Activity [23]: 1.51%; Activity [24]: 1.96%; Activity [25]: 3.54%; Activity [26]: 27.96%; Activity [27]: 12.76%; IC50 [28]: 103 nM
N#Cc1c(-c2ccc(Cl)cc2)nc(NN2C(=O)c3ccccc3C2=O)nc1N1CCOCC1	< 1	< 1	< 1	< 1	< 1	< 1	< 1	< 1	< 1	< 1	< 1	< 1	< 1	< 1		
CSc1nc(Cl)c(C#N)c(-c2ccc(Cl)cc2)n1	26.1	< 1	< 1	< 1	< 1	< 1	< 1	< 1	25.6	< 1	< 1	< 1	< 1	< 1		
